Source: ChEMBL document CHEMBL3853321, “Optimization of Platelet-Derived Growth Factor Receptor (PDGFR) Inhibitors for Duration of Action, as an Inhaled Therapy for Lung Remodeling in Pulmonary Arterial Hypertension” (J Med Chem, 2016)
pIC50: −log10 of the molar value. ≈ marks a conversion by molar mass, not a printed value. Values belong to the compound of their own block, whether it stands above or below them. Calls of active or inactive are those of the source. The rule behind the calls is not given here.

Assays:
[1] = Transcellular permeability of the compound by PAMPA; type: ADME
[2] = biological target: Platelet-derived growth factor receptor alpha (Homo sapiens, UniProt P16234); test: Inhibition of PDGFRalpha kinase domain (unknown origin) assessed as reduction in probe peptide substrate phosphorylation by capillary electrophoresis
[3] = Solubility of the compound using 10%PEG200/[…]D5W by high-throughput assay; type: physicochemical
How it was run: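 Solubility determined in the intratracheal dosing vehicle, 10% PEG200/[…] D5W.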

Rattus norvegicus [4] = test: In vivo receptor occupancy at PDGFR-beta kinase domain in rat lung at 0.1 mg/kg, it measured after 7 hrs by immunoprecipitation assay; type: functional
[5] = Drug uptake in rat lung at 0.1 mg/kg, it at 7 hrs; type: ADME, organism-based; details: inhaled or intranasal, read-out: Drug uptake
How it was run: (§1)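 Single intratracheal dose as a solution in 10% PEG200/[…] D5W vehicle; compound concentration measured in lung tissue at 7 h or 24 h after dosing.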

Rattus norvegicus [6] = test: In vivo receptor occupancy at PDGFR-beta kinase domain in rat lung at 0.1 mg/kg, it measured after 24 hrs by immunoprecipitation assay; type: functional
[7] = Drug uptake in rat lung at 0.1 mg/kg, it at 24 hrs; type: ADME, organism-based; details: inhaled or intranasal, read-out: Drug uptake; how it was run: as §1
Rattus norvegicus [8] = test: In vivo receptor occupancy at PDGFR-beta kinase domain in rat lung at 0.4 mg/kg, it measured after 7 hrs by immunoprecipitation assay; type: functional
[9] = Drug uptake in rat lung at 0.4 mg/kg, it at 7 hrs; type: ADME, organism-based; details: inhaled or intranasal, read-out: Drug uptake; how it was run: as §1
[10] = biological target: Voltage-gated inwardly rectifying potassium channel KCNH2 (Homo sapiens, UniProt Q12809); test: Inhibition of human ERG
[11] = biological target: T1, Muscarinic acetylcholine receptor M1 (Homo sapiens, UniProt P11229); test: Inhibition of M1 receptor (unknown origin)
T1 sequence (P11229 whole entry): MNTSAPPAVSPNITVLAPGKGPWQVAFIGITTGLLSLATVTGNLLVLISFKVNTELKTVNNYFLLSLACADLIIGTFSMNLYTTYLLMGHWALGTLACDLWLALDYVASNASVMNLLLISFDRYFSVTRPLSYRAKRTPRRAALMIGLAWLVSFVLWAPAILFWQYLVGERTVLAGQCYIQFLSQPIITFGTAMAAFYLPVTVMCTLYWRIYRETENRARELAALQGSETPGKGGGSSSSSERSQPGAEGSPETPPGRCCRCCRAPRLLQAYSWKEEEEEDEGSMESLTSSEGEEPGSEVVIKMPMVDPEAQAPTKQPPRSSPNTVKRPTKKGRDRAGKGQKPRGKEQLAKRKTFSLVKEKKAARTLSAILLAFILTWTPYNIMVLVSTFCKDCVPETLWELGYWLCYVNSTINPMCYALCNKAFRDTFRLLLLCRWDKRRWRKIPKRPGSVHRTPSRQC

Histamine H3 receptor = Histamine H3 receptor (Homo sapiens, UniProt Q9Y5N1); test: Inhibition of H3 receptor (unknown origin)
[12] = Drug uptake in blood of rat monocrotaline model of pulmonary arterial hypertension at 0.01 mg/kg, it; type: ADME, organism-based; details: in vivo, inhaled_or_intranasal, read-out: Drug uptake
[13] = Drug uptake in blood of rat monocrotaline model of pulmonary arterial hypertension at 0.03 mg/kg, it; type: ADME, organism-based; details: in vivo, inhaled_or_intranasal, read-out: Drug uptake
[14] = Drug uptake in blood of rat monocrotaline model of pulmonary arterial hypertension at 0.1 mg/kg, it; type: ADME, organism-based; details: in vivo, inhaled_or_intranasal, read-out: Drug uptake
[15] = Half life in rat; type: ADME; details: in vivo
[16] = Oral bioavailability in it dosed rat; type: ADME, organism-based; details: in vivo
Rattus norvegicus [17] = test: Anti-remodeling activity in rat monocrotaline model of pulmonary arterial hypertension assessed as reduction in MCT-induced muscularization of small blood vessels in lung at 0.03 mg/kg, it administered twice daily for 7 days by histological analysis relative to control; type: functional; design: scale not given: the % may be the effect or the level left
How it was run: (§2)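 Rats given monocrotaline two weeks beforehand so pathology develops; compound then given intratracheally twice daily for seven days (therapeutic mode). Read-out: percentage of fully muscularized small pulmonary vessels; group values given as mean with SEM.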

Rattus norvegicus [18] = test: Anti-remodeling activity in it dosed rat monocrotaline model of pulmonary arterial hypertension assessed as reduction in MCT-induced muscularization of small blood vessels in lung administered twice daily for 7 days by histological analysis; type: functional; details: 168 h, read-out: MED; how it was run: as §2
[19] = Drug uptake in blood of rat monocrotaline model of pulmonary arterial hypertension at 100 mg/kg, po; type: ADME, organism-based; details: in vivo, read-out: Drug uptake
Rattus norvegicus [20] = test: Anti-remodeling activity in rat monocrotaline model of pulmonary arterial hypertension assessed as reduction in MCT-induced muscularization of small blood vessels in lung at 100 mg/kg, po administered once daily for 7 days by histological analysis
Rattus norvegicus [21] = test: In vivo receptor occupancy at PDGFR-beta kinase domain in rat lung at 1 mg/kg, it measured after 7 hrs by immunoprecipitation assay; type: functional
[22] = Drug uptake in rat lung at 1 mg/kg, it at 7 hrs; type: ADME, organism-based; details: inhaled or intranasal, read-out: Drug uptake; how it was run: as §1
Rattus norvegicus [23] = test: In vivo receptor occupancy at PDGFR-beta kinase domain in rat lung at 0.4 mg/kg, it measured after 24 hrs by immunoprecipitation assay; type: functional
[24] = Drug uptake in rat lung at 0.4 mg/kg, it at 24 hrs; type: ADME, organism-based; details: inhaled or intranasal, read-out: Drug uptake; how it was run: as §1

Histamine H3 receptor, sequence (Q9Y5N1 whole entry): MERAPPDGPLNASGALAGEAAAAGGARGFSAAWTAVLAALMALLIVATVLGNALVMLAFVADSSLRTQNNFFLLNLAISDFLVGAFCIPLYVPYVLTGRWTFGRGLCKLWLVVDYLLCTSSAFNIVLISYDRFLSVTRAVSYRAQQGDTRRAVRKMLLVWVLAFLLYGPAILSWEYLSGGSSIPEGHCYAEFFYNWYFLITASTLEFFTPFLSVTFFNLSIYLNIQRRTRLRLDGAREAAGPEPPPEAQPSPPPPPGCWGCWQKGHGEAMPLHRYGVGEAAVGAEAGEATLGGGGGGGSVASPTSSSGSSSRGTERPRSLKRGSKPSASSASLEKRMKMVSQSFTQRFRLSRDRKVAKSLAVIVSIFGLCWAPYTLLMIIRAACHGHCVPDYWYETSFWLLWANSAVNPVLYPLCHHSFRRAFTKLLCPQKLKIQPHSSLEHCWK
Voltage-gated inwardly rectifying potassium channel KCNH2, sequence (Q12809 whole entry): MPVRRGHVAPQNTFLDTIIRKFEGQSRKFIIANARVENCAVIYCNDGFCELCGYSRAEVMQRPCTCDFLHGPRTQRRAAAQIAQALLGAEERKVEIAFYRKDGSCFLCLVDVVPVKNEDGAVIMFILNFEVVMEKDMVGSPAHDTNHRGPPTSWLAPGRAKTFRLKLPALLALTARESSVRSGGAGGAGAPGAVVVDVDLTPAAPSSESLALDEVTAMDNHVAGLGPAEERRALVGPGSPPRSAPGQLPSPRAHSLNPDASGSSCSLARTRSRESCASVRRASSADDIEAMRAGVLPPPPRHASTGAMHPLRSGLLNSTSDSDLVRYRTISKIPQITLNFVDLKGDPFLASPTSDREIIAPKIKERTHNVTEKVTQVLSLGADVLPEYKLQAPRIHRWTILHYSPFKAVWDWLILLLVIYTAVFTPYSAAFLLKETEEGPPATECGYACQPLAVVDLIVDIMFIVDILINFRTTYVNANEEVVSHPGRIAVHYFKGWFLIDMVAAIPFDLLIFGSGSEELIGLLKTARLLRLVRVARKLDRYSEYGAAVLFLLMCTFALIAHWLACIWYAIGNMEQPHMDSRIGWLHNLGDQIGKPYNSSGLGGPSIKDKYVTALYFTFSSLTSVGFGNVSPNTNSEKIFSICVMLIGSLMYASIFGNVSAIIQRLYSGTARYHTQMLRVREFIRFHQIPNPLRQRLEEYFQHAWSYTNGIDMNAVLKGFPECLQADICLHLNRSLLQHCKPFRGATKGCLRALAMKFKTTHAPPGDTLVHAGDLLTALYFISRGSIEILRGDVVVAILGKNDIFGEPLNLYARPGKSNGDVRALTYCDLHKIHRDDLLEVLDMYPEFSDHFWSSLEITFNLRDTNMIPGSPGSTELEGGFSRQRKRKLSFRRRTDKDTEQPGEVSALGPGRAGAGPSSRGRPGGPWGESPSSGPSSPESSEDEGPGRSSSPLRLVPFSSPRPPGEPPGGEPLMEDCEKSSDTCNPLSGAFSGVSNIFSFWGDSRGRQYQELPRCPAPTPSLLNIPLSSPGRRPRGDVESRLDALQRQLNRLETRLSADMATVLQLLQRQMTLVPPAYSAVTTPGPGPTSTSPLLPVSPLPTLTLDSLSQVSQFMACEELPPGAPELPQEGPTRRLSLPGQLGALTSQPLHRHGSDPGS
Platelet-derived growth factor receptor alpha, sequence (P16234 whole entry, the tested form may be a part): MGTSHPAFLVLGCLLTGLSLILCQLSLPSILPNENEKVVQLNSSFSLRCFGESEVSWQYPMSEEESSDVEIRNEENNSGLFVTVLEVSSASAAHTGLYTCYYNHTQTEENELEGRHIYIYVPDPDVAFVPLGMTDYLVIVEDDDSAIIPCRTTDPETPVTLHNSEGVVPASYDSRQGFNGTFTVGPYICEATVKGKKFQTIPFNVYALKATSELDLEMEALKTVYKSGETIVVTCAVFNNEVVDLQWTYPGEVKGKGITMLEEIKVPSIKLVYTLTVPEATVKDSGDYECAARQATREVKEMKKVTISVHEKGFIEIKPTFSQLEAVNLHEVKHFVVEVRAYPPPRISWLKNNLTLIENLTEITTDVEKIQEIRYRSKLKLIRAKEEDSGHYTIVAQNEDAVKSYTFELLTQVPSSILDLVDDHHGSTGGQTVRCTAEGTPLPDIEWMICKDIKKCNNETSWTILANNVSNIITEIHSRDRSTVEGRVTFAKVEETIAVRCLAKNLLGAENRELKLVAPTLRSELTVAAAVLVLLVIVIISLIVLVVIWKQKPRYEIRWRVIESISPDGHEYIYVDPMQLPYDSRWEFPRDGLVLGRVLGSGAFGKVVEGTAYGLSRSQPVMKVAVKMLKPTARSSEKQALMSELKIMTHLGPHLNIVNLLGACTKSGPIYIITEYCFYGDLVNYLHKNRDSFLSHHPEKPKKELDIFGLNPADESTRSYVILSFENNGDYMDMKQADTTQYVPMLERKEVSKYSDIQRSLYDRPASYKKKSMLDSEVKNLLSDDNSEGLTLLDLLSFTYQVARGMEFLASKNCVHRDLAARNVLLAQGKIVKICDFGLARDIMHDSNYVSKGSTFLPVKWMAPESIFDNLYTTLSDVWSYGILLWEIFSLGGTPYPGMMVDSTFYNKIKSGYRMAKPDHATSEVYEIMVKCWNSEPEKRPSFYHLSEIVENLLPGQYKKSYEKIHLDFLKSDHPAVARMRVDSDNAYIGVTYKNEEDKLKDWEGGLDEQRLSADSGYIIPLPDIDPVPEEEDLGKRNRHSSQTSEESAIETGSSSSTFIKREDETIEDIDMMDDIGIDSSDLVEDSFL

permeability [1]: 0%
pIC50 [2]: > 10.00
Compound: CN1CCN(c2ccccc2CNC(=O)c2ccc(F)c(NC(=O)c3cnc4cc(-c5cc[nH]n5)ccn34)c2)CC1

permeability [1]: 0.7%
solubility [3]: > 1000 µg/mL
concentration at 7 h [5]: 1030 nM
concentration at 24 h [7]: 420 nM
Compound: Cn1cc(-c2ccn3c(C(=O)Nc4cc(C(=O)NCCN5CCCC5(C)C)ccc4F)cnc3c2)cn1
Occ (Rattus norvegicus [4]): 82%
Occ (Rattus norvegicus [6]): 51%

permeability [1]: 70%
solubility [3]: > 1000 µg/mL
concentration at 7 h [9]: 221 nM
Compound: CN1CCN(c2ccccc2CNC(=O)c2ccc(F)c(NC(=O)c3cnn4cc(-c5ccnn5C)ccc34)c2)CC1
Occ (Rattus norvegicus [8]): 29%

permeability [1]: 83.1%
Compound: CN1CCN(c2ccccc2CNC(=O)c2ccc(F)c(NC(=O)c3cnc4ccccn34)c2)CC1

permeability [1]: 23%
Compound: CN1CCN(c2ccccc2CNC(=O)c2ccc(F)c(NC(=O)c3cnc4cc(-c5cccnc5)ccn34)c2)CC1

permeability [1]: 26.3%
Compound: CN1CCN(c2ccccc2CNC(=O)c2ccc(F)c(NC(=O)c3cnc4cc(-c5cnn(C)c5)ccn34)c2)CC1

permeability [1]: 11%
solubility [3]: < 10 µg/mL
concentration at 7 h [22]: 276000 nM
Compound: Cn1nccc1-c1ccn2c(C(=O)Nc3cc(C(=O)NCc4ccc(F)c(F)c4)ccc3F)cnc2c1
Occ (Rattus norvegicus [21]): 27%

permeability [1]: 17%
solubility [3]: > 1000 µg/mL
concentration at 7 h [9]: 3950 nM
Compound: Cc1ncc(C(=O)NCc2ccccc2N2CCN(C)CC2)cc1NC(=O)c1cnn2cc(-c3ccnn3C)ccc12
Occ (Rattus norvegicus [8]): 83%

permeability [1]: 4.8%
solubility [3]: 770 µg/mL (≈ 1360 µM)
concentration at 7 h [5]: 687 nM
concentration at 7 h [9]: 687 nM
concentration at 24 h [24]: 60 nM
Compound: CN1CCN(c2ccccc2CNC(=O)c2ccc(F)c(NC(=O)c3cnc4cc(-c5ccnn5C)ccn34)c2)CC1
Occ (Rattus norvegicus [4]): 54%
Occ (Rattus norvegicus [8]): 70%
Occ (Rattus norvegicus [23]): 9%

The remaining lines, values behind:

Compound: Cn1nccc1-c1ccn2c(C(=O)Nc3cc(C(=O)NCCN4CCCC4(C)C)ccc3F)cnc2c1
permeability [1]: 0.6%

Compound: CCN(CCNC(=O)c1ccc(F)c(NC(=O)c2cnc3cc(-c4ccnn4C)ccn23)c1)C(C)(C)C
permeability [1]: 23%

Compound: Cc1ncc(C(=O)NCCN2CCCC2(C)C)cc1NC(=O)c1cnn2cc(-c3cnn(C)c3)ccc12
permeability [1]: 4.7%
pIC50 [10]: < 4.52
pIC50 [11]: 5.30
pIC50 (Histamine H3 receptor): 5.30
solubility [3]: > 1000 µg/mL
Occ (Rattus norvegicus [4]): 88%
concentration at 7 h [5]: 1300 nM
Occ (Rattus norvegicus [6]): 81%
concentration at 24 h [7]: 680 nM
concentration [12]: 210 nM
concentration [13]: 750 nM
concentration [14]: 1900 nM
half-life [15]: 14 h
bioavailability [16]: 90%
Activity (Rattus norvegicus [17]): 14.3%
minimal effective dose (Rattus norvegicus [18]): 0.03 mg/kg

Compound: CN(CCNC(=O)c1ccc(F)c(NC(=O)c2cnc3cc(-c4ccnn4C)ccn23)c1)C(C)(C)C
permeability [1]: 0%

Compound: Cn1nccc1-c1ccn2c(C(=O)Nc3cc(C(=O)NCC4CCC(C)(C)O4)ccc3F)cnc2c1 (centres undefined)
permeability [1]: 81%

Compound: C[C@@H]1CCC[C@H](C)N1CCNC(=O)c1ccc(F)c(NC(=O)c2cnc3cc(-c4ccnn4C)ccn23)c1
permeability [1]: 5.4%
solubility [3]: 590 µg/mL (≈ 1140 µM)
Occ (Rattus norvegicus [4]): 75%
concentration at 7 h [5]: 302 nM
Occ (Rattus norvegicus [6]): 0%
concentration at 24 h [7]: 44 nM

Compound: Cc1ccc(NC(=O)c2ccc(CN3CCN(C)CC3)cc2)cc1Nc1nccc(-c2cccnc2)n1 [IMATINIB]
concentration [19]: 306000 nM
Activity (Rattus norvegicus [20]): Active
